Values after ≈ are worked out from the molar mass of the structure shown. Active and inactive are the calls of the source. The rule behind the calls is not given here.
Legend:
[1] = target: Acetylcholinesterase (Electrophorus electricus) (UniProt O42275); assay: Inhibition of electric eel AChE using acetylthiocholine iodide as substrate pretreated for 15 mins followed by substrate addition measured for 6 mins by Ellman's method
In short: (§1)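 Ellman spectrophotometric assay in 0.1 M phosphate buffer pH 8.0 with DTNB, 25 °C. AChE (electric eel, Type V-S) or BChE was preincubated 15 min with compound before adding acetylthiocholine iodide or butyrylthiocholine iodide, respectively. Absorbance change at 412 nm was read for 6 min. Five concentrations were tested in triplicate, corrected by a nonenzymatic blank, with a no-inhibitor reference.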

Cholinesterase = Cholinesterase (Equus caballus, UniProt P81908); assay: Inhibition of equine serum BChE using butyrylthiocholine iodide as substrate pretreated for 15 mins followed by substrate addition measured for 6 mins by Ellman's method; details: read-out: IC50; in short: as §1
Cholinesterase, sequence (P81908 whole entry): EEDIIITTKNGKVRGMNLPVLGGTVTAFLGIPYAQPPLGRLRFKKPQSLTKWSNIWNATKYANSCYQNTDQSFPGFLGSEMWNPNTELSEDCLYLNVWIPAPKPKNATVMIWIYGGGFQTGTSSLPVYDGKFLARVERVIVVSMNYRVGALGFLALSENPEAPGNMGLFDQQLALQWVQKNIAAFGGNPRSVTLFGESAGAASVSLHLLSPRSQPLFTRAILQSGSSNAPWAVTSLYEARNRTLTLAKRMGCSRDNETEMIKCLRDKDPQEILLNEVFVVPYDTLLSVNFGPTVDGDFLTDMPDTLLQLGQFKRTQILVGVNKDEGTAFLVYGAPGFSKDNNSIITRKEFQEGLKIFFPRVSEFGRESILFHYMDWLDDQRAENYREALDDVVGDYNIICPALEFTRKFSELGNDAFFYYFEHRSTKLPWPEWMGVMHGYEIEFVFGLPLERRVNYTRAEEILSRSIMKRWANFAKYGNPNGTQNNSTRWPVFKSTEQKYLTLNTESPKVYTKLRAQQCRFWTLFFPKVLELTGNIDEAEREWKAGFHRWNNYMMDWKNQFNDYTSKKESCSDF

Pseudomonas aeruginosa [2] = assay: Antibacterial activity against Pseudomonas aeruginosa ATCC 27853; format: functional
Escherichia coli [3] = assay: Antibacterial activity against Escherichia coli ATCC 10536 assessed as diameter of inhibition zone at 200 ug per disc after 24 hrs by agar disc diffusion method; format: functional; details: ATCC 10536, 24 h, read-out: DIZ
In short: (§2)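 Agar disc diffusion. Compounds at 20 mg mL⁻¹ in DMSO, filter-sterilised. 100 µL of 10⁸ CFU mL⁻¹ bacteria spread on nutrient agar. 6 mm discs carried 10 µl (200 µg per disc), with DMSO discs as negative control. Incubation 24 h at 37 °C. Read-out is inhibition zone diameter, mean of 3 repeats (±1 mm).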

Escherichia coli [4] = assay: Antibacterial activity against Escherichia coli ATCC 10536; format: functional
Klebsiella pneumoniae [5] = assay: Antibacterial activity against Klebsiella pneumoniae ATCC 10031 assessed as diameter of inhibition zone at 200 ug per disc after 24 hrs by agar disc diffusion method; format: functional; in short: as §2
Salmonella paratyphi [6] = assay: Antibacterial activity against Salmonella paratyphi A serotype ATCC 5702; format: functional; details: Salmonella enterica subsp. enterica serovar Paratyphi A
Pseudomonas aeruginosa [7] = assay: Antibacterial activity against Pseudomonas aeruginosa ATCC 27853 assessed as diameter of inhibition zone at 200 ug per disc after 24 hrs by agar disc diffusion method; format: functional; details: ATCC 27853, 24 h, read-out: DIZ; in short: as §2
Bacillus spizizenii [8] = assay: Antibacterial activity against Bacillus subtilis ATCC 6633; format: functional
[9] = tested on: Staphylococcus epidermidis; assay: Antibacterial activity against Staphylococcus epidermidis ATCC 12228; format: functional
Bacillus spizizenii [10] = assay: Antibacterial activity against Bacillus subtilis ATCC 6633 assessed as diameter of inhibition zone at 200 ug per disc after 24 hrs by agar disc diffusion method; format: functional; details: for zone of inhibition at 200 µg/disc: ATCC 6633, 24 h, read-out: DIZ; in short: as §2
Klebsiella pneumoniae [11] = assay: Antibacterial activity against Klebsiella pneumoniae ATCC 10031; format: functional
[12] = tested on: Staphylococcus epidermidis; assay: Antibacterial activity against Staphylococcus epidermidis ATCC 12228 assessed as diameter of inhibition zone at 200 ug per disc after 24 hrs by agar disc diffusion method; format: functional; details: for zone of inhibition at 200 µg/disc: ATCC 12228, 24 h, read-out: DIZ; in short: as §2
Proteus vulgaris [13] = assay: Antibacterial activity against Proteus vulgaris PTCC 1182; format: functional
Shigella dysenteriae [14] = assay: Antibacterial activity against Shigella dysenteriae PTCC 1188; format: functional
Staphylococcus aureus [15] = assay: Antibacterial activity against Staphylococcus aureus ATCC 29737 assessed as diameter of inhibition zone at 200 ug per disc after 24 hrs by agar disc diffusion method; format: functional; details: ATCC 29737, 24 h, read-out: DIZ; in short: as §2
Shigella dysenteriae [16] = assay: Antibacterial activity against Shigella dysenteriae PTCC 1188 assessed as diameter of inhibition zone at 200 ug per disc after 24 hrs by agar disc diffusion method; format: functional; in short: as §2
Salmonella paratyphi [17] = assay: Antibacterial activity against Salmonella paratyphi A serotype ATCC 5702 assessed as diameter of inhibition zone at 200 ug per disc after 24 hrs by agar disc diffusion method; format: functional, Salmonella enterica subsp. enterica serovar Paratyphi A; in short: as §2
Staphylococcus aureus [18] = assay: Antibacterial activity against Staphylococcus aureus ATCC 29737; format: functional
Proteus vulgaris [19] = assay: Antibacterial activity against Proteus vulgaris PTCC 1182 assessed as diameter of inhibition zone at 200 ug per disc after 24 hrs by agar disc diffusion method; format: functional; in short: as §2
Candida albicans [20] = assay: Antifungal activity against Candida albicans ATCC 10231 assessed as diameter of inhibition zone at 200 ug per disc after 48 hrs by agar disc diffusion method; format: functional; details: ATCC 10231, 48 h, read-out: DIZ
In short: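 Yeast tested by agar disc diffusion. Compounds at 20 mg mL⁻¹ in DMSO, filter-sterilised. 6 mm discs carried 10 µl (200 µg per disc), with DMSO discs as negative control. Incubation 48 h at 30 °C. Zone diameter was averaged over 3 repeats (±1 mm).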

Aspergillus niger [21] = assay: Antifungal activity against Aspergillus niger ATCC 16404 assessed as diameter of inhibition zone at 200 ug per disc after 72 hrs by agar disc diffusion method; format: functional; details: ATCC 16404, 72 h, read-out: DIZ
In short: (§3)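 Agar disc diffusion against mold. Compounds at 20 mg mL⁻¹ in DMSO, filter-sterilised. 6 mm discs carried 10 µl (200 µg per disc), with DMSO discs as negative control. Incubation 72 h at 30 °C. Read-out is growth inhibition zone diameter, mean of 3 repeats (±1 mm).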

Aspergillus brasiliensis [22] = assay: Antifungal activity against Aspergillus brasiliensis PTCC 5011 assessed as diameter of inhibition zone at 200 ug per disc after 72 hrs by agar disc diffusion method; format: functional; details: PTCC 5011, 72 h, read-out: DIZ; in short: as §3
Aspergillus niger [23] = assay: Antifungal activity against Aspergillus niger ATCC 16404; format: functional
Candida albicans [24] = assay: Antifungal activity against Candida albicans ATCC 10231; format: functional
Aspergillus brasiliensis [25] = assay: Antifungal activity against Aspergillus brasiliensis PTCC 5011; format: functional

Acetylcholinesterase (Electrophorus electricus), sequence (O42275 24-633 limits assumed): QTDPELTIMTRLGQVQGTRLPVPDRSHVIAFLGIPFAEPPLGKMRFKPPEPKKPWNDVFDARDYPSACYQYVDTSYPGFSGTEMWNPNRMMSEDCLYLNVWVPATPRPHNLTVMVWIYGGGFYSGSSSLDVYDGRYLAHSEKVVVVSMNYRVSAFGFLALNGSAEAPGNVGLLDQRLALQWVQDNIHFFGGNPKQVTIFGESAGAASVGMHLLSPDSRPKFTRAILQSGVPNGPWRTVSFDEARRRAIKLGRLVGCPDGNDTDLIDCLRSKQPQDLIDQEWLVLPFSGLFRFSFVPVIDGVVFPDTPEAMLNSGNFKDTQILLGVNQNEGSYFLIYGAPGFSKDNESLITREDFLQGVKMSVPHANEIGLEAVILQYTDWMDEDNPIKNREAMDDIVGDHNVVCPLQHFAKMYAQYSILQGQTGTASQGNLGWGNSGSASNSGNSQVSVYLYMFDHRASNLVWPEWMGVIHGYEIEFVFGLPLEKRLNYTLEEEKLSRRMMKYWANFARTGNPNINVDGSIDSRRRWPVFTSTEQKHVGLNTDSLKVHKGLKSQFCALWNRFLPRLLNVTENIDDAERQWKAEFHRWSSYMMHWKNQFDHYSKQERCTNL

For `c1ccc2c(c1)N=C(c1cc3ccccc3o1)CC(c1c[nH]c3ccccc13)S2` (stereo not drawn), the inhibition [1] was “inactive” and the IC50 (Cholinesterase) was 60 µM.
`COc1ccccc1C1CC(c2cc3cc(Br)ccc3o2)=Nc2ccccc2S1` (stereo not drawn) was tested, and the inhibition [1] was “inactive” and the IC50 (Cholinesterase) was 1.8 µM.
In the case of `COc1cccc(C2CC(c3cc4cc(Br)ccc4o3)=Nc3ccccc3S2)c1` (stereo not drawn), the inhibition [1] is reported as “inactive” and the IC50 (Cholinesterase) is reported as 1 µM.
With `CO[C@H]1/C=C/O[C@@]2(C)Oc3c(C)c(O)c4c(O)c(c(/C=N/N5CCN(C)CC5)c(O)c4c3C2=O)NC(=O)/C(C)=C\C=C\[C@H](C)[C@H](O)[C@@H](C)[C@@H](O)[C@@H](C)[C@H](OC(C)=O)[C@@H]1C` [RIFAMPIN] the MIC (Pseudomonas aeruginosa [2]) was “inactive”, the zone of inhibition at 200 µg/disc (Escherichia coli [3]) was 11 mm and the MIC (Escherichia coli [4]) was 0.5 µg/mL (≈ 0.608 µM). The zone of inhibition at 200 µg/disc (Klebsiella pneumoniae [5]; ATCC 10031, 24 h, read-out: DIZ) was 7 mm, the MIC (Salmonella paratyphi [6]) was “inactive” and the zone of inhibition at 200 µg/disc (Pseudomonas aeruginosa [7]) was under 6 mm. The MIC (Bacillus spizizenii [8]) was 0.125 µg/mL (≈ 0.152 µM), the MIC [9] was 0.25 µg/mL (≈ 0.304 µM) and the zone of inhibition at 200 µg/disc (Bacillus spizizenii [10]) was 13 mm. The MIC (Klebsiella pneumoniae [11]) was 0.25 µg/mL (≈ 0.304 µM), the zone of inhibition at 200 µg/disc [12] was 40 mm and the MIC (Proteus vulgaris [13]) was 0.125 µg/mL (≈ 0.152 µM). The MIC (Shigella dysenteriae [14]) was 0.25 µg/mL (≈ 0.304 µM), the zone of inhibition at 200 µg/disc (Staphylococcus aureus [15]) was 10 mm and the zone of inhibition at 200 µg/disc (Shigella dysenteriae [16]; PTCC 1188, 24 h, read-out: DIZ) was 8 mm. It also gave a zone of inhibition at 200 µg/disc (Salmonella paratyphi [17]; Salmonella enterica, ATCC 5702, 24 h, read-out: DIZ) of under 6 mm, an MIC (Staphylococcus aureus [18]) of 0.25 µg/mL (≈ 0.304 µM) and a zone of inhibition at 200 µg/disc (Proteus vulgaris [19]; PTCC 1182, 24 h, read-out: DIZ) of 10 mm.
With `COc1ccccc1C1CC(c2cc3ccccc3o2)=Nc2ccccc2S1` (stereo not drawn) the inhibition [1] was “inactive” and the IC50 (Cholinesterase) was 4.8 µM.
For `c1ccc2c(c1)N=C(c1cc3ccccc3o1)CC(c1cccc3ccccc13)S2` (stereo not drawn), the zone of inhibition at 200 µg/disc (Candida albicans [20]) was 14 mm, the MIC (Bacillus spizizenii [8]) was “inactive” and the zone of inhibition at 200 µg/disc (Aspergillus niger [21]) was under 6 mm. For the same molecule, the inhibition [1] was “inactive”, the MIC [9] was 5 µg/mL (≈ 12.3 µM) and the zone of inhibition at 200 µg/disc (Bacillus spizizenii [10]) was under 6 mm. The zone of inhibition at 200 µg/disc [12] was 9 mm, the zone of inhibition at 200 µg/disc (Aspergillus brasiliensis [22]) was under 6 mm and the zone of inhibition at 200 µg/disc (Staphylococcus aureus [15]) was 10 mm. The MIC (Aspergillus niger [23]) was “inactive”, the MIC (Staphylococcus aureus [18]) was 5 µg/mL (≈ 12.3 µM) and the MIC (Candida albicans [24]) was 25 µg/mL (≈ 61.6 µM). For the same molecule, the MIC (Aspergillus brasiliensis [25]) was “inactive” and the IC50 (Cholinesterase) was 63 µM.
With `COc1cccc(C2CC(c3cc4ccccc4o3)=Nc3ccccc3S2)c1` (stereo not drawn) the inhibition [1] was “inactive” and the IC50 (Cholinesterase) was 4.1 µM.
`Oc1ccc(C2CC(c3cc4ccccc4o3)=Nc3ccccc3S2)cc1` (stereo not drawn) was tested, and the inhibition [1] was “inactive” and the IC50 (Cholinesterase) was 14 µM.
For GENTAMICIN, the MIC (Pseudomonas aeruginosa [2]) was “inactive”, the inhibition zone (IZ) (Klebsiella pneumoniae [5]) was 22 mm and the inhibition zone (IZ) (Bacillus spizizenii [10]) was 21 mm. It also gave an MIC (Klebsiella pneumoniae [11]) of 0.25 µg/mL, an inhibition zone (IZ) [12] of 35 mm and an inhibition zone (IZ) (Shigella dysenteriae [16]) of 18 mm. For the same molecule, the inhibition zone (IZ) (Salmonella paratyphi [17]; Salmonella enterica subsp. enterica serovar Paratyphi A) was 21 mm and the inhibition zone (IZ) (Proteus vulgaris [19]) was 23 mm.
`COc1cccc2cc(C3=Nc4ccccc4SC(c4ccc(O)cc4)C3)oc12` (stereo not drawn) was tested, and the inhibition [1] was “inactive” and the IC50 (Cholinesterase) was 4.1 µM.
`COc1cccc2cc(C3=Nc4ccccc4SC(c4ccccc4)C3)oc12` (stereo not drawn) was tested, and the inhibition [1] was “inactive” and the IC50 (Cholinesterase) was 2.5 µM.
With `COc1ccc(C2CC(c3cc4ccccc4o3)=Nc3ccccc3S2)cc1` (stereo not drawn) the inhibition [1] was “inactive” and the IC50 (Cholinesterase) was 4 µM.
